Experimental data of several laboratories.
Each line is one published result; the experiments were not run side by side.
Blk: Tyrosine-protein kinase Blk (Blk, Mus musculus, UniProt P16277)
BRAF V600E: Serine/threonine-protein kinase B-raf (BRAF, Homo sapiens, UniProt P15056, V600E)
DRD2: D(2) dopamine receptor (DRD2, Homo sapiens, UniProt P14416)
PADI2: Protein-arginine deiminase type-2 (PADI2, Homo sapiens, UniProt Q9Y2J8)
SMARCA2: SWI/SNF-related matrix-associated actin-dependent regulator of chromatin subfamily A member 2 (SMARCA2, Homo sapiens, UniProt P51531)

Compound | target | assay | setting | measurement | value
Cc1ccc(Nc2nccc(N(C)c3ccc4c(C)n(C)nc4c3)n2)cc1S(N)(=O)=O | Blk | enzyme activity, inhibitor | 0.3 µM | inhibition | 9%
Cc1ccc(C(CS(=O)(=O)c2ccccc2)=NNc2nc(C)c(N=Nc3cccc(C)c3)s2)cc1 | BRAF V600E | enzyme activity, inhibitor, ATP luminescence | 10 µM | inhibition | 92%
CC(C)c1ccccc1OCCOCC(O)CN1CCN(c2cccc(C(F)(F)F)c2)CC1 (stereo not shown) | DRD2 | enzyme activity, inhibitor | 10 µM | inhibition | 37.8%
N=C(CCl)NCCC[C@H](NC(=O)c1ccc(-c2ccccc2)cc1)c1nn[nH]n1 | PADI2 | enzyme activity, inhibitor | – | kinact/KI | 37.2 M⁻¹ s⁻¹
Cc1ccc(N=Nc2sc(NN=C(CS(=O)(=O)c3ccccc3)c3ccc(C)cc3)nc2C)cc1 | BRAF V600E | enzyme activity, inhibitor, ATP luminescence | 1 µM | inhibition | 73%
Cc1ccc(NC(=O)c2ccc(C)c(C(F)(F)F)c2)cc1C#Cc1nn(C2CCC(O)CC2)c2ncnc(N)c12 (stereo not shown) | Dual specificity mitogen-activated protein kinase kinase 4 (Map2k4, Mus musculus, UniProt P47809) | cell-free assay | 10 µM | remaining signal | 49%
O=c1nc2n(c3cccc(Cl)c13)CC/C2=C\c1ccccc1 | SMARCA2 | thermal stability, DSF | 100 µM | ΔTm | 2.14 °C
NC1=NCC(c2cccc3ccccc23)OC1 (stereo not shown) | Beta-secretase 1 (BACE1, Homo sapiens, UniProt P56817) | thermal stability, DSF | 2.1 mM, pH 5.4 | ΔTm | 0.63 °C
COc1cc(CNCCc2c[nH]c3ccccc23)cc(Cl)c1OCC(N)=O | DRD2 | enzyme activity, inhibitor | 10 µM | inhibition | 30.3%
N=C(CF)NCCC[C@H](NC(=O)c1ccccc1)c1nn[nH]n1 | PADI2 | enzyme activity, inhibitor | – | kinact/KI | 6.42 M⁻¹ s⁻¹
Cc1ccc(C(CS(=O)(=O)c2ccccc2)=NNc2nc(C)c(N=Nc3ccccc3)s2)cc1 | BRAF V600E | enzyme activity, inhibitor, ATP luminescence | 0.1 µM | inhibition | 42%
CCC(/C=C1\CCCn2c1nc(=O)c1c(Cl)cccc12)CC | SMARCA2 | thermal stability, DSF | 100 µM | ΔTm | 0.48 °C
Cc1ccc(C(CS(=O)(=O)c2ccccc2)=NN=C2N=C(c3ccc(C)cc3)CS2)cc1 | BRAF V600E | enzyme activity, inhibitor, ATP luminescence | 10 nM | inhibition | 22%
CN(C)/C=C1\CCCn2c1nc(=O)c1c(Cl)cccc12 | SMARCA2 | thermal stability, DSF | 100 µM | ΔTm | 0.49 °C
Cc1ccc(C(=O)Nc2ccc(CN3CCN(C)CC3)c(C(F)(F)F)c2)cc1C#Cc1cnc2cccnn12 | Microtubule-associated serine/threonine-protein kinase 1 (MAST1, Homo sapiens, UniProt Q9Y2H9) | enzyme activity, inhibitor | 23.5 nM | remaining activity | 95%
CC(C)(C)c1nc(-c2cccc(NS(=O)(=O)c3c(F)cccc3F)c2F)c(-c2ccnc(N)n2)s1 | BRAF V600E | enzyme activity, inhibitor, ATP luminescence | 0.1 µM | inhibition | 58%
N=C(CF)NCCC[C@H](NC(=O)c1ccccc1C(=O)O)c1nn[nH]n1 | PADI2 | enzyme activity, inhibitor | – | kinact/KI | 42.5 M⁻¹ s⁻¹
Oc1ccc(-c2nc(-c3ccncc3)c(-c3ccc(F)cc3)[nH]2)cc1 | SMARCA2 | thermal stability, DSF | 10 µM | ΔTm | 0.56 °C
CC(C)(C)C/C=C1\CCn2c1nc(=O)c1c(Cl)cccc12 | SMARCA2 | thermal stability, DSF | 100 µM | ΔTm | 1.61 °C
CC(=O)N[C@H]1CSSC[C@@H](C(=O)N[C@@H](Cc2c[nH]c3ccccc23)C(N)=O)NC(=O)[C@H](Cc2ccccc2)NC(=O)[C@H](CCCNC(=N)N)NC1=O | Melanocortin receptor 3 (MC3R, Homo sapiens, UniProt P41968) | ligand displacement, radioligand | 10 µM, 40 min | inhibition | 42%
Cc1ccc(C(CS(=O)(=O)c2ccccc2)=NNC(N)=S)cc1 | BRAF V600E | enzyme activity, inhibitor, ATP luminescence | 1 µM | inhibition | 69%
Nc1ncnc2occ(-c3ccc(NC(=O)Nc4cc(C(F)(F)F)ccc4F)cc3)c12 | Epidermal growth factor receptor (EGFR, Homo sapiens, UniProt P00533, L858R/T790M) | cell-free assay | 20 µM | remaining signal | 13%
NS(=O)(=O)c1ccc(Nc2nc(-c3ccc(F)cc3)c3ccccc3n2)cc1 | SMARCA2 | binding, competition with immobilised ligand | 1 µM | remaining binding | 74%
N=C(CF)NCCC[C@H](NC(=O)c1ccc(-c2ccccc2)cc1)c1nn[nH]n1 | PADI2 | enzyme activity, inhibitor | – | kinact/KI | 17.2 M⁻¹ s⁻¹
CCC(/C=C1\CCn2c1nc(=O)c1ccc(OC)cc12)CC | SMARCA2 | thermal stability, DSF | 100 µM | ΔTm | 0 °C
Cc1cnc(Nc2ccc(OCCN3CCCC3)cc2)nc1Nc1cccc(S(=O)(=O)NC(C)(C)C)c1 | SMARCA2 | thermal stability, DSF | 10 µM | ΔTm | -0.09 °C
CC(C)(C)/C=C1\CCn2c1nc(=O)c1c(Cl)cccc12 | SMARCA2 | thermal stability, DSF | 100 µM | ΔTm | -0.14 °C
CCCOc1ccc(OC)c(F)c1C(=O)c1ccc(C(=O)N[C@@H]2CNC[C@H]2NC(=O)c2ccc3[nH]ncc3c2)cc1 | Blk | enzyme activity, inhibitor | 10 µM | remaining activity | 42%
